Assay results from ChEMBL document CHEMBL5608187, “Discovery of pyridoquinoxaline-based new P-gp inhibitors as coadjutant against Multi Drug Resistance in cancer” (Eur J Med Chem, 2024).
Active and inactive are the calls of the source. The rule behind the calls is not given here.

How the values were obtained:
HuP-T3 [1] = test: Coadjutant activity against multidrug resistance in human Hup-T3 cells assessed as potentiation of vincristine-induced cell growth inhibition by measuring cell growth at 4 uM incubated for 72 hrs in presence of 0.02 to 20 uM vincristine by SiR-DNA/CellTox Green Dye based fluorescence analysis; format: functional; parameters: scale not given: the % may be the effect or the level left
In short: (§1)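 Growth by live-cell imaging: 500 cells/well plated with SiR-DNA and CellTox Green dye; serial dilutions in phenol-red-free complete medium added next day. Imaged at addition and at 72 h. Live cells = SiR-DNA nuclei minus CellTox-positive dead cells; percentage growth calculated. Three technical replicates; two-tailed t-test. Inhibitor paired with anticancer drug at fixed or scaled levels.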

[2] = molecular target: T1, ATP-dependent translocase ABCB1 (Homo sapiens, UniProt P08183); test: Inhibition of P-gp in human HT1197 cells assessed as increase in green fluorescence intensity at 0.1 to 10 uM incubated for 15 mins followed by incubation with EFFLUX-ID Green Detection Reagent and Hoeschst-33342 dye and measured after 30 mins by fluorescence analysis; format: cell-based; settings: ht1197, 0.25 h, dose 0.1-10 µM
In short: (§2)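 5000 cells/well in phenol-red-free medium plated 24 h before; compounds 0.1, 1, 10 µM for 15 min, then EFLUXX-ID Green reagent (1:200) plus Hoechst-33342 1 µg/mL, 30 min 37 °C. Widefield imaging; median green intensity from 250 cells per well normalized to untreated wells. Mean ± SD of three wells; one-tailed t-test.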

HT-29 = test: Coadjutant activity against multidrug resistance in human HT-29 cells assessed as potentiation of cisplatin-induced cell growth inhibition at 4 uM incubated for 72 hrs in presence of 0.1 to 100 uM cisplatin by SiR-DNA/CellTox Green Dye based fluorescence analysis; format: functional
In short: (§3)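 Cisplatin co-treatment, 72 h imaging growth assay (SiR-DNA nuclei minus CellTox Green dead cells, 500 cells/well, phenol-red-free medium). Combinations: inhibitor fixed with cisplatin 0.1–100 µM, or cisplatin fixed at 0.25 µM with inhibitor 0.25–4 µM. Three technical replicates, mean ± SD; two-tailed t-test.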

HCT-116 (Homo sapiens) = test: Coadjutant activity against multidrug resistance in human HCT-116 cells assessed as potentiation of cisplatin-induced cell growth inhibition at 0.25 to 4 uM incubated for 72 hrs in presence of 0.25 uM cisplatin by SiR-DNA/CellTox Green Dye based fluorescence analysis; settings: dose 0.25-4 µM
HuP-T3 [3] = test: Coadjutant activity against multidrug resistance in human Hup-T3 cells assessed as potentiation of cisplatin-induced cell growth inhibition at 4 uM incubated for 72 hrs in presence of 0.1 to 100 uM cisplatin by SiR-DNA/CellTox Green Dye based fluorescence analysis; format: functional; in short: as §3
A498 [4] = test: Coadjutant activity against multidrug resistance in human A498 cells assessed as potentiation of vincristine-induced cell growth inhibition by measuring cell growth at 4 uM incubated for 72 hrs in presence of 0.02 to 20 uM vincristine by SiR-DNA/CellTox Green Dye based fluorescence analysis; format: functional; parameters: scale not given: the % may be the effect or the level left; in short: as §1
[5] = molecular target: T1, ATP-dependent translocase ABCB1; test: Inhibition of P-gp in human HCT-15 cells assessed as increase in green fluorescence intensity at 0.1 to 1 uM incubated for 15 mins followed by incubation with EFFLUX-ID Green Detection Reagent and Hoeschst-33342 dye and measured after 30 mins by fluorescence analysis; format: cell-based; settings: hct-15, 0.25 h, dose 0.1-1 µM; in short: as §2
SK-HEP1 = test: Coadjutant activity against multidrug resistance in human SK-HEP1 cells assessed as potentiation of vincristine-induced cell growth inhibition at 4 uM incubated for 72 hrs in presence of 0.02 to 20 uM vincristine by SiR-DNA/CellTox Green Dye based fluorescence analysis; format: functional; in short: as §1
A704 [6] = test: Coadjutant activity against multidrug resistance in human A704 cells assessed as potentiation of vincristine-induced cell growth inhibition at 0.25 to 4 uM incubated for 72 hrs in presence of 0.2 uM vincristine by SiR-DNA/CellTox Green Dye based fluorescence analysis; format: functional; settings: dose 0.25-4 µM; in short: as §1
[7] = molecular target: T1, ATP-dependent translocase ABCB1; test: Inhibition of P-gp in human CAKI-2 cells assessed as increase in green fluorescence intensity at 0.1 to 10 uM incubated for 15 mins followed by incubation with EFFLUX-ID Green Detection Reagent and Hoeschst-33342 dye and measured after 30 mins by fluorescence analysis; format: cell-based; settings: caki-2, 0.25 h, dose 0.1-10 µM; in short: as §2
A498 [8] = test: Coadjutant activity against multidrug resistance in human A498 cells assessed as potentiation of vincristine-induced cell growth inhibition at 0.25 to 4 uM incubated for 72 hrs in presence of 0.2 uM vincristine by SiR-DNA/CellTox Green Dye based fluorescence analysis; format: functional; settings: dose 0.25-4 µM; in short: as §1
U-87 MG = test: Coadjutant activity against multidrug resistance in human U-87 MG cells assessed as potentiation of etoposide-induced cell growth inhibition at 4 uM incubated for 72 hrs in presence of 0.04 to 40 uM etoposide by SiR-DNA/CellTox Green Dye based fluorescence analysis; format: functional; settings: U-87MG ATCC; in short: as §1
[9] = Cytotoxicity against human A498 cells assessed as inhibition of cell growth at 4 uM incubated for 72 hrs by SiR-DNA/CellTox Green Dye based fluorescence analysis relative to control; format: toxicity
In short: (§4)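 Single-agent control at 4 µM, no anticancer drug. 500 cells/well with SiR-DNA and CellTox Green; imaged at addition and 72 h. Live count = total nuclei minus dead cells, expressed as percent growth. Three technical replicates.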

HCT-116 = test: Coadjutant activity against multidrug resistance in human HCT-116 cells assessed as potentiation of cisplatin-induced cell growth inhibition at 4 uM incubated for 72 hrs in presence of 0.1 to 100 uM cisplatin by SiR-DNA/CellTox Green Dye based fluorescence analysis; format: functional; in short: as §3
A704 [10] = test: Coadjutant activity against multidrug resistance in human A704 cells assessed as potentiation of vincristine-induced cell growth inhibition by measuring cell growth at 4 uM incubated for 72 hrs in presence of 0.02 to 20 uM vincristine by SiR-DNA/CellTox Green Dye based fluorescence analysis; format: functional; parameters: scale not given: the % may be the effect or the level left; in short: as §1
HuP-T3 [11] = test: Cytotoxicity against human Hup-T3 cells assessed as inhibition of cell growth at 4 uM incubated for 72 hrs by SiR-DNA/CellTox Green Dye based fluorescence analysis; format: toxicity; settings: hup-t3, 72 h; in short: as §4
[12] = molecular target: T1, ATP-dependent translocase ABCB1; test: Inhibition of P-gp in human A498 cells assessed as increase in green fluorescence intensity at 0.1 to 10 uM incubated for 15 mins followed by incubation with EFFLUX-ID Green Detection Reagent and Hoeschst-33342 dye and measured after 30 mins by fluorescence analysis; format: cell-based; settings: a498, 0.25 h, dose 0.1-10 µM; in short: as §2
[13] = molecular target: Voltage-dependent L-type calcium channel subunit alpha-1C (Rattus norvegicus, UniProt P22002); test: Inhibition of Cav1.2 in Wistar rat tail artery smooth muscle cells assessed as inhibition of Ba2+ current at 0.3 to 10 uM at holding potential of -50 mV by whole cell patch clamp analysis; format: toxicity, tissue-based; settings: dose 0.3-10 µM
In short: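 Freshly dissociated rat tail main artery myocytes (collagenase XI, 37 °C). Whole-cell patch clamp, 20–22 °C; Cs-based internal, external with 30 mM TEA and 5 mM Ba2+. IBa1.2 evoked by 250-ms steps to 10 mV from −50 mV at 0.067 Hz; compound added cumulatively 0.3–10 µM; leak subtracted using 10 µM nifedipine. Amplitude as percent of control, n = 5.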

T1 sequence (P08183 whole entry): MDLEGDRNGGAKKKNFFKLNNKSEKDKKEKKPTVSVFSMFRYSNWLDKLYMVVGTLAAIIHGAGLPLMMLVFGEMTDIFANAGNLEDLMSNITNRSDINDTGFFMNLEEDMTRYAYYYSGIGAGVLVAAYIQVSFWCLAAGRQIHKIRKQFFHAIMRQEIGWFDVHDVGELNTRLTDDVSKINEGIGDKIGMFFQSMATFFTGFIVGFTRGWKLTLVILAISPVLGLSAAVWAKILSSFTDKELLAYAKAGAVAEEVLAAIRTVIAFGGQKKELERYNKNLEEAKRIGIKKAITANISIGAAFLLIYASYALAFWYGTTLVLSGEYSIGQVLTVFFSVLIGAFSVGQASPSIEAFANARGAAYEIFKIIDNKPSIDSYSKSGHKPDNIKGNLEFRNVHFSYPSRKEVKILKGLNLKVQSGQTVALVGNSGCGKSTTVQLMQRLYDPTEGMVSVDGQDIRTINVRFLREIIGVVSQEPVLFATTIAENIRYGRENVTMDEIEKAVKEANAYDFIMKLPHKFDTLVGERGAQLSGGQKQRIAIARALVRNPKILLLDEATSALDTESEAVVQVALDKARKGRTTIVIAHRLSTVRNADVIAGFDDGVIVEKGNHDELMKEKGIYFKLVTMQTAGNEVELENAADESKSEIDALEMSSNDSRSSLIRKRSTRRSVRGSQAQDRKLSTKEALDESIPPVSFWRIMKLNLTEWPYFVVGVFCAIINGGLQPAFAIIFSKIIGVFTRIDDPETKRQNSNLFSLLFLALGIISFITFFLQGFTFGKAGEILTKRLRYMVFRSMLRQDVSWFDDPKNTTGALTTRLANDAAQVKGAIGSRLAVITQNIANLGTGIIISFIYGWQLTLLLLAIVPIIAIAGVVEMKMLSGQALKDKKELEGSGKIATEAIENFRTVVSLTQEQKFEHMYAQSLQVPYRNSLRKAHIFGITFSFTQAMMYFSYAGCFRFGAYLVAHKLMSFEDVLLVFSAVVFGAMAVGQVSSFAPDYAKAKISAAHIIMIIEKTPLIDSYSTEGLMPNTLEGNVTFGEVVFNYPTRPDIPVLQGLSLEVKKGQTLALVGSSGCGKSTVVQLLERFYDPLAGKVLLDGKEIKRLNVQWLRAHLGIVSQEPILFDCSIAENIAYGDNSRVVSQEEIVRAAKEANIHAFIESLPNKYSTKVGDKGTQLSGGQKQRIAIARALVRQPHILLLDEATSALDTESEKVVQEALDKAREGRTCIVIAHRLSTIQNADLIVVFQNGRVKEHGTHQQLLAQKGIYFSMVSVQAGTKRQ
Sequence of Voltage-dependent L-type calcium channel subunit alpha-1C (P22002 whole entry): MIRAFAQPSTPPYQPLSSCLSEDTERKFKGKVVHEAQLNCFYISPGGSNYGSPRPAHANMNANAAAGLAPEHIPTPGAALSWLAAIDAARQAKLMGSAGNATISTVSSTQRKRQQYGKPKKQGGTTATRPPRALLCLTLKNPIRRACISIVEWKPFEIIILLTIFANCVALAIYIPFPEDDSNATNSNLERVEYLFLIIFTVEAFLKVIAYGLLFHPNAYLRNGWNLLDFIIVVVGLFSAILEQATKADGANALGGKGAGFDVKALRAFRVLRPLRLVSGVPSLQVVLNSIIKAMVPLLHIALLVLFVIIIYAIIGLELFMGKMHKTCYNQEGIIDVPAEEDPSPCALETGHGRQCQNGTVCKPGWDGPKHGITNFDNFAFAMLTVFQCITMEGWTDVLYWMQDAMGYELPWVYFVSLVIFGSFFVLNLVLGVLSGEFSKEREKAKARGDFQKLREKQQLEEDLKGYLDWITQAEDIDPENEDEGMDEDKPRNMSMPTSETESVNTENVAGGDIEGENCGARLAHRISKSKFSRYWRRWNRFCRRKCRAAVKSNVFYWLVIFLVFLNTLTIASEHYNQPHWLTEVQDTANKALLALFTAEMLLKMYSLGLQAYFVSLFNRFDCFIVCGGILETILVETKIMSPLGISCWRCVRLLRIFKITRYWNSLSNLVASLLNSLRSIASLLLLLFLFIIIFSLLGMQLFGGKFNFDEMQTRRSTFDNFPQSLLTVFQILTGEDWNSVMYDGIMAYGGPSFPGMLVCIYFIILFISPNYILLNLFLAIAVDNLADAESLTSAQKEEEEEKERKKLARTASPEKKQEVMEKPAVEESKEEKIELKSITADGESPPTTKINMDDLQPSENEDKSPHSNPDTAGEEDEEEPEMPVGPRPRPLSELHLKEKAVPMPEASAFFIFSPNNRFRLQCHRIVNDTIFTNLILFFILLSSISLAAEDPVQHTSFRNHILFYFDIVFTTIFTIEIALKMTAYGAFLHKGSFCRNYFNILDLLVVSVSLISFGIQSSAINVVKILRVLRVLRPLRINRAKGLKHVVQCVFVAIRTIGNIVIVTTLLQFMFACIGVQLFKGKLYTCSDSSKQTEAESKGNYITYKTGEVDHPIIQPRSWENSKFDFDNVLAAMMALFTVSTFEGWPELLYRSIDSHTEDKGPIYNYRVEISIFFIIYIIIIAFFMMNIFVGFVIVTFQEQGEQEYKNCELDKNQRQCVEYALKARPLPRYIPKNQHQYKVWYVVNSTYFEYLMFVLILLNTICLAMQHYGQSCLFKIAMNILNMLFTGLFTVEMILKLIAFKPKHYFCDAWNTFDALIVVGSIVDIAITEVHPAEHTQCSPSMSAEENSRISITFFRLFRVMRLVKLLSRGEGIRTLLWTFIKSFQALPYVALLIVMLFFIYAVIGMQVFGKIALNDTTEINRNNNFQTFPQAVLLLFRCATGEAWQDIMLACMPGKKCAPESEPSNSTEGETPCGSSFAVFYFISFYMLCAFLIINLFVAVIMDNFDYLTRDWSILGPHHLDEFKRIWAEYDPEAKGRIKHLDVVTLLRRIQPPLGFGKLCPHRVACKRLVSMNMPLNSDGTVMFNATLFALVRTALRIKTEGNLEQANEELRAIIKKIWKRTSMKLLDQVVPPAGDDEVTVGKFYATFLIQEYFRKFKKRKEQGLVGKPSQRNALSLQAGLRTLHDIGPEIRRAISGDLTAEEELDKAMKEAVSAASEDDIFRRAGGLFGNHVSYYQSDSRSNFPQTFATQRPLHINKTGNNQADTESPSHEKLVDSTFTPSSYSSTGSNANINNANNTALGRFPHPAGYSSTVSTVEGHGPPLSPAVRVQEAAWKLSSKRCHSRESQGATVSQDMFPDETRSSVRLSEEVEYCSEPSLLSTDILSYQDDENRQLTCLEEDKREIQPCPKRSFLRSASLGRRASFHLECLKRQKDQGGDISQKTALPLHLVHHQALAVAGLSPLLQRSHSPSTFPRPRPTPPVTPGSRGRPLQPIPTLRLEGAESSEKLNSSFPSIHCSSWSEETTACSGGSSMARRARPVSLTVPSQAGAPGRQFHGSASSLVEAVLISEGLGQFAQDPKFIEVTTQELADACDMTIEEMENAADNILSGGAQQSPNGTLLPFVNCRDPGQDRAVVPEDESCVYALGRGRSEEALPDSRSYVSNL

- inhibition (INH) [2]: Not Active
- inhibition (INH) [5]: Dose-Dependent Effect
- inhibition (INH) [7]: Active
- inhibition (INH) [12]: Not Active
Compound: O=C(Nc1ccccc1)c1ccccc1OCc1nc2cc3cccnc3cc2nc1COc1ccccc1C(=O)Nc1ccccc1
- Activity (HuP-T3 [1]): 50%
- Activity (HT-29): inactive
- Activity (HCT-116 (Homo sapiens)): inactive
- Activity (HuP-T3 [3]): inactive
- Activity (A498 [4]): 50%
- Activity (SK-HEP1): Active
- Activity (A704 [6]): Active
- Activity (A498 [8]): Active
- Activity (U-87 MG): Active
- inhibition at 72 h, 4 µM [9]: 20%
- Activity (HCT-116): inactive
- Activity (A704 [10]): 50%
- Activity (HuP-T3 [11]): Non-Toxic
- inhibition (INH) [13]: Not Active
